Reference: ChEMBL document CHEMBL1138524, “Structure-based discovery of triphenylmethane derivatives as inhibitors of hepatitis C virus helicase” (J Med Chem, 2009)
Calls of active or inactive are those of the source. The calls are words filed in the database; no cut-off is given here.

Key:
Hepacivirus hominis [1] = experiment: Inhibition of HCV NS3/4A helicase at 100 uM by FRET assay
Outline: (§1)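 His-tagged NS3/4A (0.9 µg) preincubated with compound on ice for 15 min. Fluorescence (ex 485/em 518 nm) followed continuously and end-point minus start normalized to DMSO. Screened at 100 µM final.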

[2] = Inhibition of ATPase activity of HCV NS3/4A helicase by autoradiography; parameters: species or system Hepacivirus hominis
Outline: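 ATP hydrolysis measured in 20 mM HEPES-KOH pH 7.0, 1.5 mM MgCl2, 2 mM DTT and 0.1 µg/mL poly-U, with [α-32P]ATP spanning 0.067-20 µM ATP. Reaction started by adding His-tagged NS3/4A (0.45 µg) and stopped with EDTA after 5 min. Products separated by PEI-cellulose TLC in 0.375 M K2PO4 pH 3.5 and quantified by autoradiography.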

[3] = Inhibition of HCV NS3/4A helicase by FRET assay; parameters: species or system Hepacivirus hominis; outline: as §1
Hepacivirus hominis [4] = experiment: Inhibition of HCV NS3/4A helicase assessed as blockade of dsRNA binding to enzyme by gel mobility shift assay
Outline: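 Gel mobility shift. NS3/4A (0.45 µg) preincubated with 100 µM compound in helicase buffer without ATP for 5 min at 37 °C. Then 0.66 pmol isotope-labeled partial dsRNA added for 15 min more. Complexes resolved on 4% polyacrylamide containing 5% glycerol and visualized by autoradiography.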

Hepacivirus hominis [5] = experiment: Inhibition of HCV NS3/4A helicase assessed as blockade of ssRNA formation form dsRNA at 100 uM by PAGE
Hepatitis C virus [6] = experiment: Antiviral activity against HCV1b infected in human Ava5/Huh7 cells by replicon-cell assay; format: functional, organism-based, Hepacivirus hominis; details: genotype 1b
[7] = Cytotoxicity against human HuH7 cells; format: cell-based, Huh-7
[8] = Ratio of CC50 for human HuH7 cells to EC50 for HCV1b; parameters: species or system Huh-7
Hepatitis C virus [9] = experiment: Antiviral activity against HCV1b infected in human Ava5/Huh7 cells assessed as decrease in viral RNA level at 5 to 10 uM after 2 days by RT-PCR relative to control; format: functional, Hepacivirus hominis, genotype 1b; parameters: scale not given: the % may be the effect or the level left
Outline: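 Ava.5/Huh-7 replicon cells (genotype 1b) seeded and grown 24 h in G-418-free DMEM, then exposed to 5, 10 or 20 µM compound for 24 or 48 h. Total RNA extracted and 1 µg reverse-transcribed with random decamers. SYBR Green real-time PCR run 40 cycles. HCV signal normalized to GAPDH and expressed relative to untreated replicon cells set at 1.0. Triplicate, averaged.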

[10] = Cytotoxicity against human Ava5/Huh7 cells assessed as reduction in cell growth at 5 uM after 5 days in absence of polypeptide synthesis blocker G418; format: cell-based; parameters: scale not given: the % may be the effect or the level left; details: ava5/huh7, 120 h
[11] = Cytotoxicity against human Ava5/Huh7 cells assessed as reduction in cell growth at 5 uM after 5 days in presence of polypeptide synthesis blocker G418; format: cell-based; parameters: scale not given: the % may be the effect or the level left; details: ava5/huh7, 120 h

SMILES	inhibition (Hepacivirus hominis [1]) [%]	IC50 [2] [µM]	IC50 [3] [µM]	Activity (Hepacivirus hominis [4])	Activity (Hepacivirus hominis [5])	EC50 (Hepatitis C virus [6]) [µM]	CC50 [7] [µM]	further results
COc1ccc(-c2cc(-c3ccc(N(C)C)cc3)nc(NS(=O)(=O)c3ccc(N)cc3)n2)cc1	46	–	–	–	–	–	–	–
CC(C)(c1ccc(O)cc1)c1ccc(C(C)(C)c2ccc(O)cc2)cc1	–	–	60.7	–	–	–	–	–
COc1ccc(C(C)(C)c2ccc(C(C)(c3ccc(OC)cc3)c3ccc(OC)cc3)cc2)cc1	15	–	–	–	–	–	–	–
Nc1ccc(C(c2ccc(N)cc2)c2ccc(N)cc2)cc1	30	–	–	–	–	–	–	–
CC(c1ccc(O)cc1)(c1ccc(O)cc1)c1ccc(O)cc1	39	–	–	–	–	–	–	–
CC(C)(c1ccc(C(C)(c2ccc(O)c(Br)c2)c2ccc(O)c(Br)c2)cc1)c1ccc(O)c(Br)c1	–	–	10.1	–	–	2.72	10.5	Ratio CC50/EC50 [8]: 3.86; Activity (Hepatitis C virus [9]): 40%; Activity [10]: 20%; Activity [11]: 50%
CC(c1ccccc1)(c1ccc(O)cc1)c1ccc(O)cc1	43	–	–	–	–	–	–	–
CC(C)(c1ccc(O)cc1)c1ccc(C(C)(c2ccc(O)cc2)c2ccc(O)cc2)cc1	–	25.9	13.9	Dose-dependent effect	Active	8.37	12.7	Ratio CC50/EC50 [8]: 1.51

More lines, main results first:

inhibition (Hepacivirus hominis [1]) [%]	IC50 [2] [µM]	IC50 [3] [µM]	Activity (Hepacivirus hominis [4])	Activity (Hepacivirus hominis [5])	EC50 (Hepatitis C virus [6]) [µM]	SMILES	CC50 [7] [µM]	further results
–	> 100	12.6	Dose-dependent effect	inactive	0.69	Cc1cc([C@@](O)(c2ccc(Nc3ccccc3)cc2)c2ccc(Nc3ccc(S(=O)(=O)[O-])cc3)cc2)ccc1N.[Na+]	0.96	Ratio CC50/EC50 [8]: 1.39
–	23.8	40	Dose-dependent effect	Active	> 50	O=S(=O)(O)c1ccc(N=C2C=CC(=C(c3ccc(Nc4cccc(S(=O)(=O)O)c4)cc3)c3ccc(Nc4cccc(S(=O)(=O)O)c4)cc3)C=C2)cc1	> 50	–
–	25.1	29.7	Dose-dependent effect	Active	> 50	O=C(O)c1cc(Nc2ccc(C(Cl)(c3ccccc3)c3ccc(Nc4ccc(Cl)c(C(=O)O)c4)cc3)cc2)ccc1Cl	> 50	–
0	–	–	–	–	–	CC(c1ccccc1)(c1ccc(Oc2ccc([N+](=O)[O-])cc2)cc1)c1ccc(Oc2ccc([N+](=O)[O-])cc2)cc1	–	–
